The record followed here is ChEMBL document CHEMBL3585292, “Anti-dormant mycobacterial activity and target analysis of nybomycin produced by a marine-derived Streptomyces sp” (2015).

Experiment [1] is described as follows: Binding affinity to pMV206 DNA (unknown origin) at 260 pmol after 1 hr by agarose gel electrophoresis.
In experiment [2] the test system is Mycolicibacterium smegmatis. Briefly: Antibacterial activity against Mycobacterium smegmatis MC2 155 under aerobic condition after 36 hrs by MTT assay. The note with it: str. MC2 155, 36 h. It is filed as functional. The method in brief:
(§1)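 MTT microdilution. Mid-log bacilli in 7H9 with 10% OADC, 0.5% glycerol, 0.05% Tween 80, seeded at 1 × 10⁴ CFU/0.1 mL (M. smegmatis) or 1 × 10⁵ CFU/0.1 mL (BCG, M. tuberculosis), then serially diluted sample added. Aerobic incubation at 37 °C; hypoxic incubation at 37 °C under N2 with 0.2% O2. MTT (0.5 mg/mL, 50 µL) added for 12 h more, OD560 read to give MIC.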
(Tetrazolium assays rely on reduction of a dye to a coloured formazan, in cell work by metabolically active cells.)

A short description of experiment [3]: Binding affinity to pMV206 DNA (unknown origin) with cloned 696695 to 700844 bp of Mycobacterium bovis BCG genome overexpressed in Mycobacterium smegmatis ICHO1035 at 260 pmol after 1 hr by agarose gel electrophoresis.
The test system of experiment [4] is Mycolicibacterium smegmatis. Briefly: Antibacterial activity against Mycobacterium smegmatis MC2 155 under hypoxic condition after 96 hrs by MTT assay. As to conditions: str. MC2 155, 96 h. It is filed as functional. The method in brief: as §1
The nature of experiment [5]: Binding affinity to pMV206 DNA (unknown origin) with cloned 700476 to 702854 bp of Mycobacterium bovis BCG genome overexpressed in Mycobacterium smegmatis ICHO1036 at 260 pmol after 1 hr by agarose gel electrophoresis.
A short description of experiment [6]: Inhibition of nybomycin probe (2) binding to pMV206 DNA (unknown origin) with cloned 700476 to 702854 bp of Mycobacterium bovis BCG genome overexpressed in Mycobacterium smegmatis ICHO1036 at 60 uM after 1 hr by agarose gel electrophoresis.
Experiment [7] has as its system Mycolicibacterium smegmatis. Briefly: Antibacterial activity against Mycobacterium smegmatis ICHO1034 harboring pMV206 with cloned 685769 to 689308 bp of Mycobacterium bovis BCG genome at 2 ug/ml by agar plate method. It is filed as functional, organism-based.
For experiment [8], the system named is Mycolicibacterium smegmatis. Kind of experiment: Antibacterial activity against Mycobacterium smegmatis ICHO1036 harboring pMV206 with cloned 700476 to 702854 bp of Mycobacterium bovis BCG genome at 4 ug/ml by agar plate method. It is filed as functional, organism-based.
The test system of experiment [9] is Mycolicibacterium smegmatis. Kind of experiment: Antibacterial activity against Mycobacterium smegmatis ICHO2012 harboring pYUB415 with cloned 686465 to 716464 bp of Mycobacterium bovis BCG genome at 4 ug/ml by agar plate method. It is filed as functional, organism-based.
Experiment [10] has as its system Mycobacterium tuberculosis. Kind of experiment: Antibacterial activity against Mycobacterium tuberculosis T1538 under aerobic condition after 7 days by MTT assay. It is filed as functional. The note with it: T1538, 168 h. In a few lines:
as §1

Experiment [11] has as its system Mycobacterium tuberculosis. Briefly: Antibacterial activity against Mycobacterium tuberculosis T1413 under aerobic condition after 7 days by MTT assay. It is filed as functional. As to conditions: T1413, 168 h. In a few lines: as §1
For experiment [12], the system named is Mycolicibacterium smegmatis. Kind of experiment: Antibacterial activity against Mycobacterium smegmatis MC2 155 assessed as induction of morphological changes at 1 ug/ml after 48 hrs by phase contrast/scanning electron microscopic analysis. It is filed as functional, organism-based. As to conditions: str. MC2 155.
The test system of experiment [13] is Mycolicibacterium smegmatis. Briefly: Antibacterial activity against Mycobacterium smegmatis ICHO1035 harboring pMV206 with cloned 696695 to 700844 bp of Mycobacterium bovis BCG genome at 2 ug/ml by agar plate method. It is filed as functional, organism-based.
The test system of experiment [14] is Mycolicibacterium smegmatis. Kind of experiment: Antibacterial activity against Mycobacterium smegmatis ICHO1037 harboring pMV261 with cloned 4109204 to 4110235 bp of Mycobacterium bovis BCG genome at 4 ug/ml by agar plate method. It is filed as functional, organism-based.
Experiment [15] has as its system Mycolicibacterium smegmatis. Kind of experiment: Antibacterial activity against Mycobacterium smegmatis ICHO1034 harboring pMV206 with cloned 685769 to 689308 bp of Mycobacterium bovis BCG genome at 4 ug/ml by agar plate method. It is filed as functional, organism-based.
Experiment [16] has as its system Mycolicibacterium smegmatis. Kind of experiment: Antibacterial activity against Mycobacterium smegmatis ICHO1037 harboring pMV261 with cloned 4109204 to 4110235 bp of Mycobacterium bovis BCG genome at 2 ug/ml by agar plate method. It is filed as functional, organism-based.
The subject of experiment [17] is Mycolicibacterium smegmatis. Briefly: Antibacterial activity against Mycobacterium smegmatis ICHO1035 harboring pMV206 with cloned 696695 to 700844 bp of Mycobacterium bovis BCG genome at 4 ug/ml by agar plate method. It is filed as functional, organism-based.
In experiment [18] the test system is Mycolicibacterium smegmatis. Kind of experiment: Antibacterial activity against Mycobacterium smegmatis ICHO2012 harboring pYUB415 with cloned 686465 to 716464 bp of Mycobacterium bovis BCG genome at 2 ug/ml by agar plate method. It is filed as functional, organism-based.
Experiment [19] has as its system Mycobacterium tuberculosis. Briefly: Antibacterial activity against Mycobacterium tuberculosis H37Rv under aerobic condition after 7 days by MTT assay. It is filed as functional. As to conditions: 168 h. The method in brief: as §1
Experiment [20] relates to Mycolicibacterium smegmatis. Briefly: Antibacterial activity against Mycobacterium smegmatis ICHO1036 harboring pMV206 with cloned 700476 to 702854 bp of Mycobacterium bovis BCG genome at 2 ug/ml by agar plate method. It is filed as functional, organism-based.
Experiment [21] deals with Mycolicibacterium smegmatis. Briefly: Antibacterial activity against Mycobacterium smegmatis ICHO1038 harboring pMV261 with cloned 4126836 to 4129396 bp of Mycobacterium bovis BCG genome at 4 ug/ml by agar plate method. It is filed as functional, organism-based.

Converted amounts (≈) assume the structure as drawn. The source made the active and inactive calls. No cut-off for these calls is given here. A value given as a limit tells only on which side of the number the result lay.

A word on the MIC: it is the least concentration at which growth counts as inhibited. Read a high MIC as weaker potency.

Take `Cc1cc(=O)n2c3c(c4c(cc13)c(COC(=O)CCCc1cn(CCOCCOCCOCCOCCOCCOCCOCCOCCOCCOCCNC(=O)CCCC[C@@H]3SC[C@@H]5NC(=O)N[C@@H]53)nn1)cc(=O)n4C)OC2`: the outcome in experiment [1], in experiment [3] and in [5] was Active. For the same molecule, the results for the MIC in experiment [2] and in experiment [4] were 25 µg/mL (≈ 21.8 µM) and 6.25 µg/mL (≈ 5.46 µM), respectively.
Consider `NNC(=O)c1ccncc1` [ISONIAZID], for which the results for the MIC in experiment [2] and in experiment [4] were 2.5 µg/mL (≈ 18.2 µM) and 25 µg/mL (≈ 182 µM), respectively. The inhibition result in [6] was “inactive”.
Regarding `COC(=O)CCCc1cn(CCOCCOCCOCCOCCOCCOCCOCCOCCOCCOCCNC(=O)CCCC[C@@H]2SC[C@@H]3NC(=O)N[C@@H]32)nn1`, the MIC in [2] and in [4] was above 200 µg/mL each time. The result in experiment [5] was inactive.
As for `Cc1cc(=O)n2c3c(c4c(cc13)c(CO)cc(=O)n4C)OC2`, the result in [7], in experiment [9], in [18] and in experiment [20] was inactive. Also, the outcome in experiment [8], in [12], in experiment [13], in experiment [14], in [15] and in [16] was Active. The outcome in [17] and in experiment [21] was Active. Also, the MIC in experiment [2] was found to be 1 µg/mL (≈ 3.35 µM); in experiment [10], 5.2 µg/mL (≈ 17.4 µM); in experiment [11], 6.3 µg/mL (≈ 21.1 µM); in experiment [19], 4.2 µg/mL (≈ 14.1 µM); in experiment [4], 1 µg/mL (≈ 3.35 µM). Also, the inhibition entry in experiment [6] was “Active”.
